Experimental data taken from PMC5730044 (International journal of medical microbiology : IJMM, 2014).
Values after ≈ are worked out from the molar mass of the structure shown.

Assays:
[1] = test system: S. pneumoniae CJ9400; experiment: Biofilm inhibition assay; type: cell-based; settings: CJ9400, TSB, 24 h
[2] = test system: S. pneumoniae BC7326; experiment: Broth microdilution assay; type: cell-based; settings: Streptococcus pneumoniae, BC7326, 18 h, read-out: 90% minimal inhibitory concentration
[3] = test system: pneumococcal NA of strain CJ9400; experiment: Lectin-based hemagglutination; type: cell-based, S. pneumoniae; settings: minimal NA inhibitory concentration
[4] = test system: S. pneumoniae CJ9400; experiment: Minimal bactericidal concentration; type: cell-based; settings: viability reduced by ≥99.9%
[5] = target: recombinant NanA of DSM20566 (Streptococcus pneumoniae, UniProt P62575); type: biochemical, S. pneumoniae; settings: for mechanism of inhibition: rNanA, Lineweaver-Burk / SigmaPlot analysis
Chain of recombinant NanA of DSM20566 (P62575 116-1035 limits assumed): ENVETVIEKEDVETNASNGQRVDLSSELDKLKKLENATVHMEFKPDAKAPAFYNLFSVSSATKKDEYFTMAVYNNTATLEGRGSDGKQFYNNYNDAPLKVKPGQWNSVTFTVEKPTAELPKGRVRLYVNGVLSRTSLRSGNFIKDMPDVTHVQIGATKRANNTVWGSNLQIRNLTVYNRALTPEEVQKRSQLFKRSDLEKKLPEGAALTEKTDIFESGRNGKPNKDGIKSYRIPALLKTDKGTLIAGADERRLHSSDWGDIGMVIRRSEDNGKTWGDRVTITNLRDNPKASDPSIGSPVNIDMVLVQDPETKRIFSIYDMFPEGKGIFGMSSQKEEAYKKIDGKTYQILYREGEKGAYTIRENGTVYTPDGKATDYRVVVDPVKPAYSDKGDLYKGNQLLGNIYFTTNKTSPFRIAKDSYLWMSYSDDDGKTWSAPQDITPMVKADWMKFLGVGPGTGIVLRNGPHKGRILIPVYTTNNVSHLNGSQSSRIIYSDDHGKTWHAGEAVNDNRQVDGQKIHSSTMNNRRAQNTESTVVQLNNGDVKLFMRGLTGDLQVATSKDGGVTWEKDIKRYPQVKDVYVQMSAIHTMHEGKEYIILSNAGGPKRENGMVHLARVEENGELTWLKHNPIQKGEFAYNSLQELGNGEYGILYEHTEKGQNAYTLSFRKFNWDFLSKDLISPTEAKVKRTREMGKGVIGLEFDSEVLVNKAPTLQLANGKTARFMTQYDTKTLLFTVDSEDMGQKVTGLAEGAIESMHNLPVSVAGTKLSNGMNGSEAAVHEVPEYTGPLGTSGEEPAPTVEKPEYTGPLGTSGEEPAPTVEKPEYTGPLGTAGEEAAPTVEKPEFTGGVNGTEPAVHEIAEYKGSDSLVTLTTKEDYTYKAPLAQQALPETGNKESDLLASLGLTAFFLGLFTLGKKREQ

[6] = test system: S. pneumoniae BC57; experiment: Broth microdilution assay; type: cell-based; settings: Streptococcus pneumoniae, BC57, 18 h, read-out: 90% minimal inhibitory concentration
[7] = test system: S. pneumoniae D39; experiment: Broth microdilution assay; type: cell-based; settings: Streptococcus pneumoniae, D39, 18 h, read-out: 90% minimal inhibitory concentration
[8] = test system: S. pneumoniae CF6937; experiment: Broth microdilution assay; type: cell-based; settings: Streptococcus pneumoniae, CF6937, 18 h, read-out: 90% minimal inhibitory concentration
[9] = test system: S. pneumoniae DSM14378; experiment: Broth microdilution assay; type: cell-based; settings: Streptococcus pneumoniae, DSM14378, 18 h, read-out: 90% minimal inhibitory concentration
[10] = test system: S. pneumoniae; experiment: Broth microdilution assay; type: cell-based; settings: Streptococcus pneumoniae, read-out: MIC90 values
Outline: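 Pneumococci were pre-grown in BHI with gentle shaking at 37°C for 4–5 h (mid-exponential), adjusted to McFarland 0.5 (1.5 × 10^8 cfu/mL) and diluted 50× in BHI. 50 µL bacteria plus 100 µL of two-fold compound dilutions (top 50 or 200 µM) in BHI were run in duplicate, overnight at 37°C, 5% CO₂. OD620 at 18 h minus 0 h was taken relative to no-compound growth control; MIC90 is 90% turbidity reduction.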

[11] = test system: S. pneumoniae BC7326; experiment: Minimal bactericidal concentration; type: cell-based; settings: viability reduced by ≥99.9%
[12] = test system: S. pneumoniae PN8828 adherence to A549 cells; experiment: Adherence inhibition assay on A549 cells; type: cell-based; settings: Streptococcus pneumoniae, A549, 1.5 h, read-out: concentration giving 50% reduction in adherence levels (AIC50)
[13] = test system: S. pneumoniae CF8919; experiment: Broth microdilution assay; type: cell-based; settings: Streptococcus pneumoniae, CF8919, 18 h, read-out: 90% minimal inhibitory concentration
[14] = test system: S. pneumoniae D39; experiment: Biofilm inhibition assay; type: cell-based; settings: D39, TSB, 24 h
[15] = test system: S. pneumoniae CF6937; experiment: Biofilm inhibition assay; type: cell-based; settings: CF6937, TSB, 24 h
[16] = test system: S. pneumoniae D39; experiment: Minimal bactericidal concentration; type: cell-based; settings: viability reduced by ≥99.9%
[17] = test system: A549 cells; experiment: Cytotoxicity on confluent A549 cell monolayers; type: cell-based, human; settings: 12.50 μM, A549, 72 h
Outline: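 Three-day-old confluent A549 monolayers were exposed to two-fold serial compound dilutions in duplicate for 72 h at 37°C, 5% CO₂. Cells were washed, fixed and crystal violet-stained, and dye was eluted in citrate/HCl/ethanol buffer for OD550. Viability is relative to six untreated controls. CC50 comes from mean dose-response curves of at least three assays. Morphology at 12.5 µM was checked by phase-contrast microscopy.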

[18] = test system: S. pneumoniae BC57; experiment: Biofilm inhibition assay; type: cell-based; settings: BC57, TSB, 24 h
[19] = test system: S. pneumoniae CF6937; experiment: Minimal bactericidal concentration; type: cell-based; settings: viability reduced by ≥99.9%
[20] = test system: S. pneumoniae CF8919; experiment: Biofilm inhibition assay; type: cell-based; settings: CF8919, TSB, 24 h
[21] = test system: S. pneumoniae BC7326; experiment: Biofilm inhibition assay; type: cell-based; settings: BC7326, TSB, 24 h
[22] = test system: S. pneumoniae DSM20566; experiment: Broth microdilution assay; type: cell-based; settings: Streptococcus pneumoniae, DSM20566, 18 h, read-out: 90% minimal inhibitory concentration
[23] = test system: pneumococcal adherence to pulmonary epithelial A549 cells
[24] = test system: S. pneumoniae DSM14378; experiment: Biofilm inhibition assay; type: cell-based; settings: DSM14378, TSB, 24 h
[25] = test system: S. pneumoniae DSM20566; experiment: Biofilm inhibition assay; type: cell-based; settings: DSM20566, TSB, 24 h
[26] = test system: S. pneumoniae PN8828; experiment: Broth microdilution assay; type: cell-based; settings: Streptococcus pneumoniae, PN8828, 18 h, read-out: 90% minimal inhibitory concentration
[27] = test system: S. pneumoniae DSM14378; experiment: Minimal bactericidal concentration; type: cell-based; settings: viability reduced by ≥99.9%
[28] = test system: S. pneumoniae CJ9400; experiment: Broth microdilution assay; type: cell-based; settings: Streptococcus pneumoniae, CJ9400, 18 h, read-out: 90% minimal inhibitory concentration
[29] = test system: S. pneumoniae DSM20566; experiment: Minimal bactericidal concentration; type: cell-based; settings: viability reduced by ≥99.9%
[30] = test system: S. pneumoniae PN8828; experiment: Biofilm inhibition assay; type: cell-based; settings: PN8828, TSB, 24 h
[31] = test system: pneumococcal NA of strain DSM20566; experiment: Lectin-based hemagglutination; type: cell-based, S. pneumoniae; settings: minimal NA inhibitory concentration
[32] = test system: pneumococcal NA of strain D39; experiment: Lectin-based hemagglutination; type: cell-based, S. pneumoniae; settings: for Inhibitory concentration (HA assay): minimal NA inhibitory concentration, strain D39
[33] = test system: S. pneumoniae; experiment: Bactericidal activity, studied pneumococci; type: cell-based
[34] = test system: human erythrocytes; experiment: Erythrocyte hemolysis assay; type: cell-based; settings: observed in HA assay with D39 protein
[35] = Erythrocyte hemolysis assay; type: cell-based, human; settings: human, erythrocytes
[36] = test system: S. pneumoniae; experiment: Biofilm inhibition assay; type: cell-based; settings: range among all tested strains
[37] = test system: S. pneumoniae DSM20566 adherence to A549 cells; experiment: Adherence inhibition assay on A549 cells; type: cell-based; settings: Streptococcus pneumoniae, DSM20566, A549, 1.5 h, read-out: concentration giving 50% reduction in adherence levels (AIC50)
[38] = target: viral NAs; settings: ref Collins et al., 2008; cited from earlier work
[39] = target: T1, pneumococcal NA (Streptococcus pneumoniae, UniProt P62575); settings: ref Gut et al., 2011; cited from earlier work
T1 sequence (P62575 54-1006): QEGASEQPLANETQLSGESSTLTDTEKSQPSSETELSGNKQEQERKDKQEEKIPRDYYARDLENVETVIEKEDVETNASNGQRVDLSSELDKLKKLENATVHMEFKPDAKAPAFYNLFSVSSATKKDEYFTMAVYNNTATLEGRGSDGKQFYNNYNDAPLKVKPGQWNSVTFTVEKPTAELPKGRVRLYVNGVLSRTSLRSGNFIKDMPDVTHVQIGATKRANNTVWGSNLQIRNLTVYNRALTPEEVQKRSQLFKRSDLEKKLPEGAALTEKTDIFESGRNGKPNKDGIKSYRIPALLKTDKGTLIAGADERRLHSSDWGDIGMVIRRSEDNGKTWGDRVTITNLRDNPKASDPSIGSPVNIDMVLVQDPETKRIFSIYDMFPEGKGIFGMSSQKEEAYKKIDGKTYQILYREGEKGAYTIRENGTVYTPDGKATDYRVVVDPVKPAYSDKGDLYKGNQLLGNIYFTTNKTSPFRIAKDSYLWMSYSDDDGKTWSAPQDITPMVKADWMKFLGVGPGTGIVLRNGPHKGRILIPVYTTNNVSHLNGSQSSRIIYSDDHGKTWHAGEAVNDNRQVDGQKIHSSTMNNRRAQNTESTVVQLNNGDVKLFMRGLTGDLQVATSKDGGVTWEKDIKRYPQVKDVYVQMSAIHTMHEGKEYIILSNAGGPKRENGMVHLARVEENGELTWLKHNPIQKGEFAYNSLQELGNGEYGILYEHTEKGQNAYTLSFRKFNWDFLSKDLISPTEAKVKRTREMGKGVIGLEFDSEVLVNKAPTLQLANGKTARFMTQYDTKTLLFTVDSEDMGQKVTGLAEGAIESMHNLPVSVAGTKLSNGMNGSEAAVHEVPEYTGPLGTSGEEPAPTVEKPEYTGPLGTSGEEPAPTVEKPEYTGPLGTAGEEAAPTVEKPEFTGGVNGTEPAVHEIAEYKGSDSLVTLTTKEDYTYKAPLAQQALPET

[40] = target: T1, pneumococcal NA; type: biochemical, S. pneumoniae; settings: data not shown
[41] = target: T1, pneumococcal NA; type: biochemical, S. pneumoniae; settings: precipitated total proteins of all strains

COc1cc2oc(-c3ccc(O)cc3O)c(CC=C(C)C)c(=O)c2c(O)c1/C=C/C(C)C [artocarpin]
90% minimal biofilm inhibitory concentration [1]: 2.97 ± 0.13 µM
MIC [2]: 1.12 ± 0.37 µM (≈ 0.489 µg/mL)
Inhibitory concentration (HA assay) [3]: 2.6 ± 1.1 µM
Bactericidal concentration [4]: 2.74 ± 0.68 µM
mechanism of inhibition [5]: mixed-type inhibition
MIC [6]: 1.45 ± 0.04 µM (≈ 0.633 µg/mL)
MIC [7]: 1.29 ± 0.31 µM (≈ 0.563 µg/mL)
MIC [8]: 3.39 ± 2.1 µM (≈ 1.48 µg/mL)
MIC [9]: 5.75 ± 0.13 µM (≈ 2.51 µg/mL)
MIC90 [10]: 0.99 to 5.75 µM (≈ 0.432 to 2.51 µg/mL)
Bactericidal concentration [11]: 3.32 ± 1.94 µM
IC50 [12]: 4100 nM
MIC [13]: 1.45 ± 0.01 µM (≈ 0.633 µg/mL)
90% minimal biofilm inhibitory concentration [14]: 2.22 ± 0.76 µM
90% minimal biofilm inhibitory concentration [15]: 2.73 ± 0.27 µM
Bactericidal concentration [16]: 2.50 ± 0.77 µM
cytotoxic effect (in words) [17]: no cytotoxic effect
90% minimal biofilm inhibitory concentration [18]: 2.35 ± 0.68 µM
Bactericidal concentration [19]: 3.44 ± 1.53 µM
90% minimal biofilm inhibitory concentration [20]: 1.15 ± 0.34 µM
90% minimal biofilm inhibitory concentration [21]: 2.02 ± 0.62 µM
MIC [22]: 5.58 ± 0.97 µM (≈ 2.44 µg/mL)
effect on A549 cell viability under adherence assay conditions (in words) [23]: did not affect cell viability
90% minimal biofilm inhibitory concentration [24]: 2.37 ± 0.67 µM
90% minimal biofilm inhibitory concentration [25]: 2.88 ± 0.07 µM
MIC [26]: 0.99 ± 0.48 µM (≈ 0.432 µg/mL)
Bactericidal concentration [27]: 4.69 ± 1.98 µM
MIC [28]: 3.45 ± 2.05 µM (≈ 1.51 µg/mL)
Bactericidal concentration [29]: 3.13 ± 0.00 µM
90% minimal biofilm inhibitory concentration [30]: 1.40 ± 0.07 µM
Inhibitory concentration (HA assay) [31]: 7.7 ± 4.0 µM
activity in HA assay (in words) ([32]; reference strain D39): no activity
factor of reduction of viability of pneumococci ([33]; within 18 h): > 1000
concentration at which erythrocytes were lysed [34]: b The erythrocytes were lysed in the presence of artocarpin at concentrations higher than 10 µM.
hemolysis at 3 h, 31.6 µM [35]: 20%
mean MBIC90 values [36]: 1.15 to 2.97 µM
IC50 [37]: 7500 nM

CCC(CC)O[C@@H]1C=C(C(=O)O)C[C@H](N)[C@H]1NC(C)=O [oseltamivir, Oseltamivir carboxylate]
90% minimal biofilm inhibitory concentration [1]: > 50 µM
Inhibitory concentration (HA assay) [3]: 0.3 ± 0.0 µM
Bactericidal concentration [4]: > 50 µM
factor by which inhibitory activity on bacterial NAs is lower than on viral NAs ([5]; compared to viral NAs Ki of 0.32 nM): 1000
Ki ([5]; rNanA of DSM20566, MUNANA substrate): 230 nM
mechanism of inhibition [5]: competitively inhibited
Bactericidal concentration [11]: > 50 µM
Ki [38]: 0.32 nM
90% minimal biofilm inhibitory concentration [14]: > 50 µM
90% minimal biofilm inhibitory concentration [15]: > 50 µM
Bactericidal concentration [16]: > 50 µM
90% minimal biofilm inhibitory concentration [18]: > 50 µM
Bactericidal concentration [19]: > 50 µM
90% minimal biofilm inhibitory concentration [20]: > 50 µM
90% minimal biofilm inhibitory concentration [21]: > 50 µM
effect on adhesion of pneumococci to A549 cells (in words) ([23]; DSM20566 and PN8828): did not reduce pneumococcal adherence
90% minimal biofilm inhibitory concentration [24]: > 50 µM
90% minimal biofilm inhibitory concentration [25]: > 50 µM
Bactericidal concentration [27]: > 50 µM
Bactericidal concentration [29]: > 50 µM
90% minimal biofilm inhibitory concentration [30]: > 50 µM
Inhibitory concentration (HA assay) [31]: 2.1 ± 1.3 µM
Inhibitory concentration (HA assay) [32]: 10.0 ± 0.0 µM
concentration up to which no inhibitory or bactericidal activity was exhibited ([33]; maximum tested concentration): > 50 µM
inhibitory potency to pneumococcal NA (in words) [39]: medium

CC(=O)N[C@H]1[C@H]([C@H](O)[C@H](O)CO)OC(C(=O)O)=C[C@@H]1N=C(N)N [zanamivir]
90% minimal biofilm inhibitory concentration [1]: > 50 µM
MIC [2]: > 50 µM
Inhibitory concentration (HA assay) [3]: >100 µM
inhibition of NA activity, CL-based assay (in words) [40]: inefficacy
Bactericidal concentration [4]: > 50 µM
MIC [6]: > 50 µM
MIC [7]: > 50 µM
MIC [8]: > 50 µM
MIC [9]: > 50 µM
Bactericidal concentration [11]: > 50 µM
MIC [13]: > 50 µM
90% minimal biofilm inhibitory concentration [14]: > 50 µM
90% minimal biofilm inhibitory concentration [15]: > 50 µM
Bactericidal concentration [16]: > 50 µM
90% minimal biofilm inhibitory concentration [18]: > 50 µM
Bactericidal concentration [19]: > 50 µM
90% minimal biofilm inhibitory concentration [20]: > 50 µM
90% minimal biofilm inhibitory concentration [21]: > 50 µM
MIC [22]: > 50 µM
90% minimal biofilm inhibitory concentration [24]: > 50 µM
90% minimal biofilm inhibitory concentration [25]: > 50 µM
MIC [26]: > 50 µM
Bactericidal concentration [27]: > 50 µM
MIC [28]: > 50 µM
Bactericidal concentration [29]: > 50 µM
90% minimal biofilm inhibitory concentration [30]: > 50 µM
Inhibitory concentration (HA assay) [31]: >100 µM
Inhibitory concentration (HA assay) [32]: >100 µM
inhibition of NA activity, FL-based assay (in words) [41]: did not show an effect
inhibitory potency to pneumococcal NA (in words) [39]: weak
